# Active and inactive are the calls of the source. The calls are words filed in the database; no cut-off is given here.
# Experiments:
# HCT-116 [1] = test: Antiproliferative activity against human HCT116 cells by MTT assay; type: functional, cell-based
# Histone deacetylase 1 = Histone deacetylase 1 (Homo sapiens, UniProt Q13547); test: Inhibition of human recombinant HDAC1
# HMEC = test: Cytotoxicity against human HMEC cells; type: functional, cell-based
# How it was run: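 Cytotoxicity toward normal cells was measured as inhibition of proliferation of human normal mammary epithelial cells (HMEC), reported as IC50.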
# HCT-116 [2] = test: Cell cycle arrest in human HCT116 cells at G2/M phase; type: functional, cell-based
# How it was run: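 HCT116 cells treated with compounds in 1% DMSO for 16 h, then harvested by trypsinization and fixed. DNA was stained with propidium iodide and analysed by flow cytometry. The (G2+M)/S ratio is the percentage of gated cells in G2/M divided by the percentage in S phase.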
# [3] = Bioavailability in rat; type: ADME, organism-based; settings: in vivo
# T-24 = test: Induction of p21 WAF1/Cip1 transcription in human T24 cells assessed by luciferase reporter gene activity; type: functional, cell-based
# [4] = target: Histone deacetylase (Homo sapiens) (UniProt Q13547+O15379+Q9UBN7+Q92769+Q9UQL6+Q8WUI4+Q9BY41+Q96DB2+P56524+Q9UKV0+Q969S8); test: Inhibition of HDAC assessed as ability to induce histone acetylation in human T24 cells; type: functional, cell-based; settings: T-24
# How it was run: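 T24 human bladder carcinoma cells treated at […] for 16 h. Histones acid-extracted, separated by SDS–PAGE and immunoblotted with antibodies specific for acetylated histone H4; total H4 also probed. Dose-dependence judged from blot.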
# [5] = Half life in iv dosed rat; type: ADME, organism-based; settings: in vivo
# SW48 = test: Antitumor activity against human SW48 cells xenografted in mouse at 50 mg/kg, ip; type: functional; settings: route intraperitoneal, read-out: TGI
# How it was run: (§1)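 Human tumour cells grown as xenografts in mice; compounds given daily by intraperitoneal injection. Antitumour activity is expressed as % tumour growth inhibition relative to vehicle-treated controls. Body weight was followed as the measure of gross toxicity.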
# HCT-116 [6] = test: Antitumor activity against human HCT116 cells xenografted in mouse at 50 mg/kg, ip; type: functional; settings: HCT-116, ip, route intraperitoneal, read-out: TGI; how it was run: as §1
# Sequence of Histone deacetylase 1 (Q13547 whole entry): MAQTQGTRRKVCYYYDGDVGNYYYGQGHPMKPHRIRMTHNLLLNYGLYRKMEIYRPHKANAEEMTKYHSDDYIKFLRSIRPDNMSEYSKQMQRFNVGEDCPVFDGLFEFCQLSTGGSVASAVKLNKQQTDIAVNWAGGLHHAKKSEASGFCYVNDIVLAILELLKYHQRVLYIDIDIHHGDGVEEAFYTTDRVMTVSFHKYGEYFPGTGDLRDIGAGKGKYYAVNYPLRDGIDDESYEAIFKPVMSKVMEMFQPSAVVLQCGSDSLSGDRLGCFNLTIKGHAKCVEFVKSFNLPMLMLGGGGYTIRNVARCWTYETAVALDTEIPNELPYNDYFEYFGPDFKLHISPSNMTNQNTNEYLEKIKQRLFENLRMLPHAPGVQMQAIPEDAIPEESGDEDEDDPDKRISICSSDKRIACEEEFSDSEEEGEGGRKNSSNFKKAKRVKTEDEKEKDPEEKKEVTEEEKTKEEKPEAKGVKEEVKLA
SMILES,IC50 (HCT-116 [1]) [µM],IC50 (Histone deacetylase 1) [µM],also measured
Nc1ccccc1NC(=O)/C=C/c1ccc(NCc2ccc([N+](=O)[O-])cc2)cc1,15,4,–
Nc1ccccc1NC(=O)/C=C/c1ccc(NCc2ccncc2)cc1,2,10,–
COc1cc(NCc2ccc(C(=O)Nc3ccccc3N)cc2)cc(OC)c1OC,2,3,–
COc1cccc(NCc2ccc(/C=C/C(=O)Nc3ccccc3N)cc2)c1,10,17,–
Nc1ccccc1NC(=O)/C=C/c1ccc(NCCNc2ccccc2)nc1,5,2,–
COc1ccccc1NCc1ccc(/C=C/C(=O)Nc2ccccc2N)cc1,–,22,–
COc1ccc(CNc2ccc(C(=O)Nc3ccccc3N)cn2)cc1,–,4,–
Nc1ccccc1NC(=O)/C=C/c1ccc(NCc2ccc(F)cc2)nc1,2,5,–
COc1ccc(CNc2ccc(/C=C/C(=O)Nc3ccccc3N)cn2)cc1,–,2,–
Nc1ccccc1NC(=O)/C=C/c1ccc(NCc2ccc(OC(F)(F)F)cc2)cc1,50,5,–
COc1ccc(CNc2ccc(C(=O)Nc3ccccc3N)cc2)cc1,1,2,–
COc1ccc(NCc2ccc(/C=C/C(=O)Nc3ccccc3N)cc2)cc1OC,5,2,–
COc1ccc(NCc2ccc(C(=O)Nc3ccccc3N)cc2)cc1,2,0.6,–
COc1ccc(CNc2ccc(C(=O)Nc3ccccc3N)cc2)cc1OC,–,4,–
COc1cc(NCc2ccc(/C=C/C(=O)Nc3ccccc3N)cn2)cc(OC)c1OC,–,3,–
Nc1ccccc1NC(=O)/C=C/c1ccc(NCc2ccccc2)nc1,–,3,–
COc1ccc(CCNc2ccc(C(=O)Nc3ccccc3N)cn2)cc1,–,3,–
Nc1ccccc1NC(=O)/C=C/c1ccc(NCc2ccc(OC(F)(F)F)cc2)nc1,4,2,–
Nc1ccccc1NC(=O)/C=C/c1ccc(NCCCc2ccccc2)nc1,2,3,–
COc1cc(N(C)Cc2ccc(/C=C/C(=O)Nc3ccccc3N)cc2)cc(OC)c1OC,5,3,–
Nc1ccccc1NC(=O)/C=C/c1ccc(NCc2ccncc2)nc1,7,4,–
COc1ccc(CNc2ccc(/C=C/C(=O)Nc3ccccc3N)cc2)cc1,–,4,–
Nc1ccccc1NC(=O)/C=C/c1ccc(CNc2ccccc2)cc1,11,17,–
COc1cc(CNc2ccc(C(=O)Nc3ccccc3N)cn2)cc(OC)c1OC,3,5,–
CN(C)c1ccc(CNc2ccc(/C=C/C(=O)Nc3ccccc3N)cn2)cc1,3,4,–
COc1cc(CNc2ccc(C(=O)Nc3ccccc3N)cc2)cc(OC)c1OC,2,3,–
COc1cc(NCc2ccc(/C=C/C(=O)Nc3ccccc3N)cc2)cc(OC)c1OC,–,2,IC50 (HMEC): 39 µM; Activity (HCT-116 [2]): Active; bioavailability [3]: 65%; Activity (T-24): Active; Activity [4]: Dose-dependent effect; half-life [5]: 1.8 h
COc1ccc(NCc2ccc(C(=O)Nc3ccccc3N)cc2)cc1OC,–,–,IC50 (HMEC): 15 µM; Activity (HCT-116 [2]): Active; inhibition in vivo at 50 mg/kg (SW48): 66%; inhibition in vivo at 50 mg/kg (HCT-116 [6]): 66%; Activity (T-24): Active; Activity [4]: Dose-dependent effect; half-life [5]: 0.7 h
COc1cc(CNc2ccc(/C=C/C(=O)Nc3ccccc3N)cn2)cc(OC)c1OC,–,4,–
COc1ccc(NCc2ccc(/C=C/C(=O)Nc3ccccc3N)cc2)cc1,–,4,–
